Assay results from ChEMBL document CHEMBL5058577, “EUbOPEN Chemogenomics Library 2 (Multiplex)” (2022).

Test system: HEK-293T
Experiment: Multiplex assay against HEK293T
Assay type: toxicity, cell-based
Conditions: human
Method in brief: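 With compound added, live cells were imaged on a CQ1 microscope at 37°C and 5% CO2; staining with Hoechst33342, BioTracker Green Microtubule Cytoskeleton Dye, MitoTracker Red and Annexin V Alexa Fluor 680 had been done at seeding. The CellPathfinder machine-learning gating scheme split cells into Hoechst high-intensity objects or normal cells, normal cells into healthy, pyknosed or fragmented nuclei, and pyknosed cells into mitotic or apoptotic. The tubulin, mitochondrial-mass and membrane-permeability phenotypes are per cents of healthy-nucleus cells.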

[1] = 12 h, 1 µM, compound concentration 1 uM, replicate 1
[2] = 12 h, 1 µM, compound concentration 1 uM, replicate 2
[3] = 12 h, 10 µM, compound concentration 10 uM, replicate 1
[4] = 12 h, 10 µM, compound concentration 10 uM, replicate 2
[5] = 24 h, 1 µM, compound concentration 1 uM, replicate 1
[6] = 24 h, 1 µM, compound concentration 1 uM, replicate 2
[7] = 24 h, 10 µM, compound concentration 10 uM, replicate 1
[8] = 24 h, 10 µM, compound concentration 10 uM, replicate 2
[9] = 48 h, 1 µM, compound concentration 1 uM, replicate 1
[10] = 48 h, 1 µM, compound concentration 1 uM, replicate 2
[11] = 48 h, 10 µM, compound concentration 10 uM, replicate 1
[12] = 48 h, 10 µM, compound concentration 10 uM, replicate 2

CC(=O)NCCc1c(Cc2ccccc2)[nH]c2ccccc12 [LUZINDOLE]
Population Apoptotic (%) [1]: 38% | Population Fragmented Nuclei (%) [1]: 7% | Population Healthy Nuclei (%) [1]: 79% | Population Hoechst High Intensity Objects (%) [1]: 11% | Population Membrane Permeable-Phenotype (%) [1]: 0% | Population Mitochondria Different-Phenotype (%) [1]: 54% | Population Mitotic Cells (%) [1]: 61% | Population Normal (%) [1]: 88% | Population Pyknosed Nuclei (%) [1]: 12% | Population Tubulin-Different-Phenotype (%) [1]: 39% | Total Cell Count [1]: 412 | Population Apoptotic (%) [2]: 43% | Population Fragmented Nuclei (%) [2]: 5% | Population Healthy Nuclei (%) [2]: 80% | Population Hoechst High Intensity Objects (%) [2]: 8% | Population Mitochondria Different-Phenotype (%) [2]: 68% | Population Mitotic Cells (%) [2]: 56% | Population Normal (%) [2]: 91% | Population Pyknosed Nuclei (%) [2]: 13% | Population Tubulin-Different-Phenotype (%) [2]: 27% | Total Cell Count [2]: 304 | Population Apoptotic (%) [3]: 37% | Population Fragmented Nuclei (%) [3]: 8% | Population Healthy Nuclei (%) [3]: 77% | Population Hoechst High Intensity Objects (%) [3]: 10% | Population Membrane Permeable-Phenotype (%) [3]: 0% | Population Mitochondria Different-Phenotype (%) [3]: 61% | Population Mitotic Cells (%) [3]: 62% | Population Normal (%) [3]: 89% | Population Pyknosed Nuclei (%) [3]: 14% | Population Tubulin-Different-Phenotype (%) [3]: 45% | Total Cell Count [3]: 379 | Population Apoptotic (%) [4]: 53% | Population Fragmented Nuclei (%) [4]: 5% | Population Healthy Nuclei (%) [4]: 80% | Population Hoechst High Intensity Objects (%) [4]: 9% | Population Mitochondria Different-Phenotype (%) [4]: 72% | Population Mitotic Cells (%) [4]: 46% | Population Normal (%) [4]: 90% | Population Tubulin-Different-Phenotype (%) [4]: 35% | Total Cell Count [4]: 315 | Population Apoptotic (%) [5]: 20% | Population Fragmented Nuclei (%) [5]: 12% | Population Healthy Nuclei (%) [5]: 75% | Population Hoechst High Intensity Objects (%) [5]: 7% | Population Membrane Permeable-Phenotype (%) [5]: 0% | Population Mitochondria Different-Phenotype (%) [5]: 33% | Population Mitotic Cells (%) [5]: 80% | Population Normal (%) [5]: 92% | Population Pyknosed Nuclei (%) [5]: 11% | Population Tubulin-Different-Phenotype (%) [5]: 26% | Total Cell Count [5]: 546 | Population Apoptotic (%) [6]: 40% | Population Fragmented Nuclei (%) [6]: 7% | Population Healthy Nuclei (%) [6]: 82% | Population Hoechst High Intensity Objects (%) [6]: 8% | Population Mitochondria Different-Phenotype (%) [6]: 45% | Population Mitotic Cells (%) [6]: 60% | Population Normal (%) [6]: 91% | Population Pyknosed Nuclei (%) [6]: 10% | Population Tubulin-Different-Phenotype (%) [6]: 18% | Total Cell Count [6]: 379 | Population Apoptotic (%) [7]: 40% | Population Fragmented Nuclei (%) [7]: 9% | Population Healthy Nuclei (%) [7]: 81% | Population Hoechst High Intensity Objects (%) [7]: 10% | Population Membrane Permeable-Phenotype (%) [7]: 1% | Population Mitochondria Different-Phenotype (%) [7]: 40% | Population Mitotic Cells (%) [7]: 60% | Population Normal (%) [7]: 89% | Population Pyknosed Nuclei (%) [7]: 8% | Population Tubulin-Different-Phenotype (%) [7]: 32% | Total Cell Count [7]: 502 | Population Apoptotic (%) [8]: 28% | Population Fragmented Nuclei (%) [8]: 11% | Population Healthy Nuclei (%) [8]: 77% | Population Hoechst High Intensity Objects (%) [8]: 11% | Population Membrane Permeable-Phenotype (%) [8]: 0% | Population Mitochondria Different-Phenotype (%) [8]: 58% | Population Mitotic Cells (%) [8]: 71% | Population Normal (%) [8]: 88% | Population Pyknosed Nuclei (%) [8]: 11% | Population Tubulin-Different-Phenotype (%) [8]: 24% | Total Cell Count [8]: 388 | Population Apoptotic (%) [9]: 24% | Population Fragmented Nuclei (%) [9]: 16% | Population Healthy Nuclei (%) [9]: 78% | Population Hoechst High Intensity Objects (%) [9]: 3% | Population Membrane Permeable-Phenotype (%) [9]: 1% | Population Mitochondria Different-Phenotype (%) [9]: 16% | Population Mitotic Cells (%) [9]: 75% | Population Normal (%) [9]: 96% | Population Pyknosed Nuclei (%) [9]: 5% | Population Tubulin-Different-Phenotype (%) [9]: 12% | Total Cell Count [9]: 965 | Population Apoptotic (%) [10]: 46% | Population Fragmented Nuclei (%) [10]: 12% | Population Healthy Nuclei (%) [10]: 82% | Population Hoechst High Intensity Objects (%) [10]: 6% | Population Membrane Permeable-Phenotype (%) [10]: 0% | Population Mitochondria Different-Phenotype (%) [10]: 23% | Population Mitotic Cells (%) [10]: 53% | Population Normal (%) [10]: 93% | Population Tubulin-Different-Phenotype (%) [10]: 13% | Total Cell Count [10]: 522 | Population Apoptotic (%) [11]: 27% | Population Fragmented Nuclei (%) [11]: 13% | Population Healthy Nuclei (%) [11]: 79% | Population Hoechst High Intensity Objects (%) [11]: 9% | Population Membrane Permeable-Phenotype (%) [11]: 0% | Population Mitochondria Different-Phenotype (%) [11]: 27% | Population Mitotic Cells (%) [11]: 72% | Population Normal (%) [11]: 90% | Population Pyknosed Nuclei (%) [11]: 7% | Population Tubulin-Different-Phenotype (%) [11]: 17% | Total Cell Count [11]: 742 | Population Apoptotic (%) [12]: 36% | Population Fragmented Nuclei (%) [12]: 11% | Population Healthy Nuclei (%) [12]: 82% | Population Hoechst High Intensity Objects (%) [12]: 6% | Population Mitochondria Different-Phenotype (%) [12]: 32% | Population Mitotic Cells (%) [12]: 63% | Population Normal (%) [12]: 93% | Population Pyknosed Nuclei (%) [12]: 5% | Population Tubulin-Different-Phenotype (%) [12]: 19% | Total Cell Count [12]: 573

CN1CCN(c2nc3cc(C(F)(F)F)ccc3n3cccc23)CC1.O=C(O)/C=C\C(=O)O.O=C(O)/C=C\C(=O)O
Population Apoptotic (%) [1]: 37% | Population Fragmented Nuclei (%) [1]: 5% | Population Healthy Nuclei (%) [1]: 80% | Population Hoechst High Intensity Objects (%) [1]: 10% | Population Membrane Permeable-Phenotype (%) [1]: 0% | Population Mitochondria Different-Phenotype (%) [1]: 48% | Population Mitotic Cells (%) [1]: 62% | Population Normal (%) [1]: 89% | Population Pyknosed Nuclei (%) [1]: 13% | Population Tubulin-Different-Phenotype (%) [1]: 33% | Total Cell Count [1]: 438 | Population Apoptotic (%) [2]: 53% | Population Fragmented Nuclei (%) [2]: 8% | Population Healthy Nuclei (%) [2]: 77% | Population Hoechst High Intensity Objects (%) [2]: 5% | Population Mitochondria Different-Phenotype (%) [2]: 76% | Population Mitotic Cells (%) [2]: 46% | Population Normal (%) [2]: 94% | Population Pyknosed Nuclei (%) [2]: 14% | Population Tubulin-Different-Phenotype (%) [2]: 35% | Total Cell Count [2]: 332 | Population Apoptotic (%) [3]: 68% | Population Fragmented Nuclei (%) [3]: 7% | Population Healthy Nuclei (%) [3]: 76% | Population Hoechst High Intensity Objects (%) [3]: 14% | Population Membrane Permeable-Phenotype (%) [3]: 0% | Population Mitochondria Different-Phenotype (%) [3]: 73% | Population Mitotic Cells (%) [3]: 31% | Population Normal (%) [3]: 85% | Population Pyknosed Nuclei (%) [3]: 15% | Population Tubulin-Different-Phenotype (%) [3]: 64% | Total Cell Count [3]: 396 | Population Apoptotic (%) [4]: 64% | Population Fragmented Nuclei (%) [4]: 5% | Population Hoechst High Intensity Objects (%) [4]: 9% | Population Mitochondria Different-Phenotype (%) [4]: 89% | Population Mitotic Cells (%) [4]: 35% | Population Normal (%) [4]: 90% | Population Pyknosed Nuclei (%) [4]: 18% | Population Tubulin-Different-Phenotype (%) [4]: 66% | Total Cell Count [4]: 286 | Population Apoptotic (%) [5]: 33% | Population Fragmented Nuclei (%) [5]: 9% | Population Healthy Nuclei (%) [5]: 81% | Population Hoechst High Intensity Objects (%) [5]: 6% | Population Membrane Permeable-Phenotype (%) [5]: 1% | Population Mitochondria Different-Phenotype (%) [5]: 30% | Population Mitotic Cells (%) [5]: 66% | Population Normal (%) [5]: 93% | Population Pyknosed Nuclei (%) [5]: 9% | Population Tubulin-Different-Phenotype (%) [5]: 24% | Total Cell Count [5]: 557 | Population Apoptotic (%) [6]: 54% | Population Fragmented Nuclei (%) [6]: 6% | Population Healthy Nuclei (%) [6]: 83% | Population Membrane Permeable-Phenotype (%) [6]: 0% | Population Mitochondria Different-Phenotype (%) [6]: 50% | Population Mitotic Cells (%) [6]: 45% | Population Pyknosed Nuclei (%) [6]: 10% | Population Tubulin-Different-Phenotype (%) [6]: 25% | Total Cell Count [6]: 390 | Population Apoptotic (%) [7]: 41% | Population Fragmented Nuclei (%) [7]: 8% | Population Healthy Nuclei (%) [7]: 77% | Population Hoechst High Intensity Objects (%) [7]: 9% | Population Membrane Permeable-Phenotype (%) [7]: 0% | Population Mitochondria Different-Phenotype (%) [7]: 65% | Population Mitotic Cells (%) [7]: 58% | Population Normal (%) [7]: 90% | Population Pyknosed Nuclei (%) [7]: 13% | Population Tubulin-Different-Phenotype (%) [7]: 62% | Total Cell Count [7]: 490 | Population Apoptotic (%) [8]: 63% | Population Fragmented Nuclei (%) [8]: 10% | Population Healthy Nuclei (%) [8]: 78% | Population Hoechst High Intensity Objects (%) [8]: 7% | Population Mitochondria Different-Phenotype (%) [8]: 79% | Population Mitotic Cells (%) [8]: 36% | Population Normal (%) [8]: 92% | Population Pyknosed Nuclei (%) [8]: 10% | Population Tubulin-Different-Phenotype (%) [8]: 58% | Total Cell Count [8]: 378 | Population Apoptotic (%) [9]: 20% | Population Fragmented Nuclei (%) [9]: 13% | Population Healthy Nuclei (%) [9]: 78% | Population Hoechst High Intensity Objects (%) [9]: 3% | Population Membrane Permeable-Phenotype (%) [9]: 2% | Population Mitochondria Different-Phenotype (%) [9]: 17% | Population Mitotic Cells (%) [9]: 79% | Population Normal (%) [9]: 96% | Population Pyknosed Nuclei (%) [9]: 7% | Population Tubulin-Different-Phenotype (%) [9]: 17% | Total Cell Count [9]: 915 | Population Apoptotic (%) [10]: 37% | Population Healthy Nuclei (%) [10]: 79% | Population Hoechst High Intensity Objects (%) [10]: 5% | Population Membrane Permeable-Phenotype (%) [10]: 0% | Population Mitochondria Different-Phenotype (%) [10]: 42% | Population Mitotic Cells (%) [10]: 62% | Population Normal (%) [10]: 94% | Population Tubulin-Different-Phenotype (%) [10]: 21% | Total Cell Count [10]: 535 | Population Apoptotic (%) [11]: 50% | Population Fragmented Nuclei (%) [11]: 15% | Population Healthy Nuclei (%) [11]: 75% | Population Hoechst High Intensity Objects (%) [11]: 10% | Population Membrane Permeable-Phenotype (%) [11]: 2% | Population Mitochondria Different-Phenotype (%) [11]: 41% | Population Mitotic Cells (%) [11]: 50% | Population Normal (%) [11]: 89% | Population Pyknosed Nuclei (%) [11]: 8% | Population Tubulin-Different-Phenotype (%) [11]: 44% | Total Cell Count [11]: 672 | Population Apoptotic (%) [12]: 52% | Population Fragmented Nuclei (%) [12]: 11% | Population Healthy Nuclei (%) [12]: 77% | Population Hoechst High Intensity Objects (%) [12]: 12% | Population Membrane Permeable-Phenotype (%) [12]: 0% | Population Mitochondria Different-Phenotype (%) [12]: 65% | Population Mitotic Cells (%) [12]: 47% | Population Normal (%) [12]: 87% | Population Pyknosed Nuclei (%) [12]: 10% | Population Tubulin-Different-Phenotype (%) [12]: 56% | Total Cell Count [12]: 472
